# Neddylation inh: cullin neddylation inhibition | inhibition, % at 25 µM | P61081+Q13564 | 360,000 tested, 0.58% active | TR-FRET cullin neddylation, biochemical | AID 651699; in the data active = inhibition above about 36%
# Arr AP2 block: inhibitors of human beta-arrestin and AP2 interaction; inhibition, % at 10 µM; 340,000 tested, 0.31% active; FITC-arrestin peptide / GST-AP2 beads, flow cytometry; AP2 beta2 appendage carries R879A mutation;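 active = inhibition above a set limit, near 3 SD of compounds lacking own fluorescence, cut at about 54% in these data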;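 note: plate controls were DMSO wells for no effect and 5 µM unlabelled arrestin peptide for full effect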
#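 System: GST-AP2 R879A bound to glutathione beads, E. coli-expressed. Also added: 50 nM FITC-arrestin peptide. Schedule: compound with beads 12 min RT, then probe 1 h RT. Signal: bead flow cytometry, FITC channel. Read-out basis: percent response.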
# DSG3 Ab inh: human desmoglein-3 autoantibody binding inhibition | P32926 | DSG3-coupled beads, scFv-anti-DSG3-GFP binding, flow cytometry; hits give low values | 310,000 tested, 0.48% active | binding (percent of control), % at 10 µM;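 active = binding more than 3 SD below its plate's average and above zero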;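 note: hits lower antibody fragment binding to DSG3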
# Target sequence (P32926 whole entry, looked up, the tested form may be a part): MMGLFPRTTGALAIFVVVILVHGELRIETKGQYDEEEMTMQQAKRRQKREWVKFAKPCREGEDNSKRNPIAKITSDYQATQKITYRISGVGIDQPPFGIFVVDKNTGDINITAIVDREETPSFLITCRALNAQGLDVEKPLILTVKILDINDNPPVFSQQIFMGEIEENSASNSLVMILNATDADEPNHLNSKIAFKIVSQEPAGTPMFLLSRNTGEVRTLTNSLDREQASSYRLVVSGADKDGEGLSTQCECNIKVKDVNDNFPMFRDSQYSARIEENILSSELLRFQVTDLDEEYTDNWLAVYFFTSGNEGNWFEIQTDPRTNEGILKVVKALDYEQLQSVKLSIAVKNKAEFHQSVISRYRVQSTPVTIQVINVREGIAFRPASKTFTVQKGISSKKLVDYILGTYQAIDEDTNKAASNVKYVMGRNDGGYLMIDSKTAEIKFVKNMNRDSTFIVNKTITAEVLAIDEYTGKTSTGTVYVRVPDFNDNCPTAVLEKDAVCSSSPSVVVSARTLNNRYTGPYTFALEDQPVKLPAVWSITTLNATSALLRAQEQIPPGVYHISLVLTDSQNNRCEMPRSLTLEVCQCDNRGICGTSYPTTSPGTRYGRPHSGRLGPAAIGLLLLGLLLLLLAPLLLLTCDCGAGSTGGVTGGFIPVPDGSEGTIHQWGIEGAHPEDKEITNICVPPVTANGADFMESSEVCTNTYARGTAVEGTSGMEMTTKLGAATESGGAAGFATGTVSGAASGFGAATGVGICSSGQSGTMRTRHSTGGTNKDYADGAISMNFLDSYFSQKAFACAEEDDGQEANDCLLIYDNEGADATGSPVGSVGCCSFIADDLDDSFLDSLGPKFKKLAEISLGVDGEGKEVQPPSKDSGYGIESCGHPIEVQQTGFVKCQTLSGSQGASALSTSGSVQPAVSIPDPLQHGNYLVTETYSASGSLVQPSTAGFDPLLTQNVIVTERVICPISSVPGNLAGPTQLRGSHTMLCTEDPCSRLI
# Efflux pump mplx: inhibitors of Candida antifungal efflux pumps expressed in yeast; S. cerevisiae Candida pump triplex, Nile Red efflux; 330,000 tested, 0.44% active; inhibition, % at 10 µM;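 active = plate passing quality check with inhibition over a set limit, or well fluorescence over plate mean plus 4 SD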;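 note: Nile Red retained in pooled yeast measured as flow cytometry median fluorescence; 0% = buffer negative control and 100% = Enniatin B positive control; higher means more Nile Red kept so more efflux inhibition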
# Neddyl conf: cullin neddylation inhibition, confirmation; shares compounds with Neddylation inh; TR-FRET cullin neddylation biochemical assay; calls only at 25 µM; 1,800 tested, 13% active; in the data active = inhibition above about 40%;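 note: neddylation substrate is the cullin 1 ring ligase complex with SKP2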
# Numbers without * were called inactive; i = inactive; · = not tested or not shown; + = active, no number. Shown are actives, neighbours in structure and some others; about 1.7% of the full set was active somewhere.
SMILES,Neddylation inh,Arr AP2 block,DSG3 Ab inh,Efflux pump mplx,Neddyl conf
COc1ccc(N2C(=O)c3ccccc3NC23CCCCC3)cc1,41*,-5,98,0,·
O=C(Nc1ccc(Cl)cc1Cl)c1cc2ccccc2o1,·,1,96*,0,·
O=C(CN1CCCc2ccccc21)Nc1cc(S(=O)(=O)N2CCCC2)ccc1Cl,-18,-13,107,0,·
CCOC(=O)c1c(NC(=S)NC)sc2c1CC(C)(C)SC2,-51,-4,102,0,·
Cn1c(=O)n(C)c2cc(S(=O)(=O)NCC(=O)O)ccc21,0,17,96,0,·
COc1ccc2cc(C(=O)C3CCCN(Cc4cnc(N5CCOCC5)s4)C3)ccc2c1 (centres undefined),42*,-2,106,0,i
COc1ccccc1N(C(=O)c1snc(C(N)=O)c1N)C(C(=O)NCc1ccccc1)c1ccc(C)o1 (centres undefined),·,27,107,·,·
C[C@@H]1CC=C[C@H]2[C@H]1C(=O)N(Cc1ccccc1)[C@H]2c1ccc(-c2ccc(F)cc2)cc1F,3,-6,102,0,·
O=C(Nc1ccccc1F)c1cc(-c2ccco2)nc2ccccc12,45*,3,109,0,·
Cc1onc(-c2c(F)cccc2Cl)c1C(=O)NC1CCCCCC1,0,-4,115,0,·
COCCCn1c(C)cc(C(=O)CN2c3cccc4cccc(c34)S2(=O)=O)c1C,37*,-10,100,0,i
CC(OC(=O)c1ccccc1O)C(=O)Nc1cccc(Cl)c1 (centres undefined),-19,9,104,0,·
c1cn2c(-c3ccoc3)cncc2n1,41*,·,·,·,+
O=C(O)c1ccc(NC(=O)c2ccccc2NC(=O)c2ccccc2Br)cc1,-6,16,103,0,·
CCN(CC)c1ccc(/C=N/NC(=O)c2ccoc2C)c(O)c1,5,5,48*,0,·
O=C(CC[C@H]1O[C@@H](n2cnc3c(NC(=O)c4ccccc4)ncnc32)[C@H](O)[C@@H]1O)NCc1ccc(OC(F)(F)F)cc1,0,·,·,·,·
CC(=O)Nc1cccc(NC(=O)CN2c3cccc4cccc(c34)S2(=O)=O)c1,43*,13,97,0,i
Cc1cc(C)c2c(N)c(C(=O)c3cccc(Cl)c3)sc2n1,37*,-3,84,0,i
OCCCNC(=S)Nc1ccc2nccnc2c1,49*,-10,96,0,i
CN(C(=O)OC(C)(C)C)[C@H](Cc1ccccc1)C(=O)N[C@H]1CCCCNC1=O,-5,0,106,0,·
Cc1cccc(NC(=O)N2CCC(NC(=O)C3CCCCC3)CC2)c1,0,24,108,0,·
CN(CCO)S(=O)(=O)c1ccc2c(c1)C(=NO)c1cc(S(=O)(=O)N(C)CCO)ccc1-2,49*,1,97,0,i
O=C(c1cnn2c(C(F)F)cc(-c3ccccc3)nc12)N1CCc2ccccc2C1,48*,6,91,1,i
CCN(CC)S(=O)(=O)c1cc(NC(=O)C2=COCCO2)ccc1Cl,7,33,103,0,·
COC(=O)c1cc2c(C)nn(-c3ccccc3)c2s1,27,0,·,0,·
SMILES,Neddylation inh,Arr AP2 block,DSG3 Ab inh,Efflux pump mplx,Neddyl conf
O=C(N/N=C/c1sc(N2CCOCC2)nc1-c1ccccc1)c1ccc(O)cc1,59*,·,88,0,+
COC(=O)c1c(-c2ccc(OC)cc2)sc2ccc(N3CCOCC3)cc12,-469,-6,66*,0,·
CCOC(=O)c1[nH]c2ccc(F)cc2c1NC(=O)c1ccccc1C(=O)O,29,-14,102,0,·
CC(C)CNc1oc(-c2ccccc2Cl)nc1C#N,42*,5,90,0,i
CN(C)CCNc1nc(-c2ccco2)c2c(c1C#N)CC(C)(C)OC2,51*,-4,97,0,+
O=C(Nc1ccccc1)N1N=C(c2cccs2)CC1c1cccs1 (centres undefined),40*,11,127,0,i
COc1ccc(-c2cn3cccnc3n2)cc1NC(=O)c1cccs1,55*,8,109,0,+
CCn1c2ccccc2c2cc(NC(=O)COC(=O)c3ccc(NC(=O)CC#N)cc3)ccc21,7,-4,69*,0,·
C=CCNc1nc(N2CCCCC2)c(C#N)c2c1CN(Cc1ccccc1)CC2,·,4,114,0,·

# Screening results as filed in PubChem.
